The text below walks through data of publication PMC4360665 (CPT: Pharmacometrics & Systems Pharmacology, 2015).

Data set [1] is classed as in vivo, human. To be noted: for Mean sirolimus oral clearance: allometrically scaled (0.75, 70 kg). In short, it runs like this:
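Oral dosing began at 0.8 mg/m2 twice daily, then adjusted to trough targets of 10 to 15 ng/ml. Concentrations were drawn at 8–14 days, then every 2 weeks (LLOQ 1.0 ng/ml). First-4-week samples (1–3 per patient) fed a Bayesian one-compartment estimator with pediatric neurofibromatosis priors, estimating clearance only. Clearances were scaled allometrically (exponent 0.75, 70 kg), and an Emax fit against age gave CLmatured and Age50.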

For a further data set, the system named is CYP3A. The format is in vitro ADME, human. The settings on record: ketoconazole at 1 µM; nine individual pediatric liver microsomes aged 1 month to 4 years; mean ± SD. A digest of the protocol:
(§1)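 Substrate depletion of the test compound in nine individual pediatric liver microsomes in 100 mM potassium phosphate (pH 7.4) at 37°C, with and without CYP-selective inhibitor (1 µM; ketoconazole for CYP3A, montelukast for CYP2C8). NADPH regenerating system starts the reaction (t=0). Serial aliquots are extracted with methanol/ZnSO4 plus internal standard and analysed by online SPE-LC-MS/MS. kel comes from the log %-remaining vs time slope. % contribution is calculated from kel with and without inhibitor.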

In another data set the target is T1, CYP2C8 (Homo sapiens, UniProt P10632).
T1 sequence (P10632 1-490): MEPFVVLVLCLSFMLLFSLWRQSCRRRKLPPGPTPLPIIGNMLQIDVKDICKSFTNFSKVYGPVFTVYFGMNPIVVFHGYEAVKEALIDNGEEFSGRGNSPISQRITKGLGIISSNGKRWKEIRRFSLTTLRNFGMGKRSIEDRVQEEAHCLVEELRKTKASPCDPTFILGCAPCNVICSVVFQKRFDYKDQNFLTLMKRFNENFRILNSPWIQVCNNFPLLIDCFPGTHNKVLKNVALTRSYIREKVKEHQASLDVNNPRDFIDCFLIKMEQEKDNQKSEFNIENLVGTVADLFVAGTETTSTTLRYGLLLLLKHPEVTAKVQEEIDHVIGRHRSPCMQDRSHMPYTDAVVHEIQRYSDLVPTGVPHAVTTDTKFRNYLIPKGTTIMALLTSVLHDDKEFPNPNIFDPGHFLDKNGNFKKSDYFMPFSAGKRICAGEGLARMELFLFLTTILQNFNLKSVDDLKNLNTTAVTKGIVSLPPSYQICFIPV
Type of data set: in vitro ADME. To be noted: montelukast at 1 µM; nine individual pediatric liver microsomes aged 1 month to 4 years; mean ± SD. A digest of the protocol:
as §1

Another data set addresses recombinant CYP3A7 (Homo sapiens, UniProt P24462). The data set is described as follows: Substrate depletion assay with recombinant CYP3A7. Type of data set: in vitro ADME. In short, it runs like this: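 Recombinant CYP3A7 (with reductase and cytochrome b5) was brought to 0.4 mg/ml protein with blank microsomes and incubated with sirolimus in 100 mM potassium phosphate, pH 7.4, at 37°C with shaking. NADPH regenerating system started the reaction (t = 0), with aliquots taken at serial times. Sirolimus remaining was measured by on-line SPE–HPLC–MS/MS against an internal standard. The slope of log % remaining versus time was converted to CLint per pmol CYP.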

Data set [2] concerns P-glycoprotein (MDR1/ABCB1). To be noted: cited from earlier work.

Values joined by “and” are separate entries in the source; they are usually repeats but may differ in a detail not shown here. Equal values may be shown once. Read-outs that look alike come from different tables or passages of the source.

recombinant CYP3A7, sequence (P24462 whole entry): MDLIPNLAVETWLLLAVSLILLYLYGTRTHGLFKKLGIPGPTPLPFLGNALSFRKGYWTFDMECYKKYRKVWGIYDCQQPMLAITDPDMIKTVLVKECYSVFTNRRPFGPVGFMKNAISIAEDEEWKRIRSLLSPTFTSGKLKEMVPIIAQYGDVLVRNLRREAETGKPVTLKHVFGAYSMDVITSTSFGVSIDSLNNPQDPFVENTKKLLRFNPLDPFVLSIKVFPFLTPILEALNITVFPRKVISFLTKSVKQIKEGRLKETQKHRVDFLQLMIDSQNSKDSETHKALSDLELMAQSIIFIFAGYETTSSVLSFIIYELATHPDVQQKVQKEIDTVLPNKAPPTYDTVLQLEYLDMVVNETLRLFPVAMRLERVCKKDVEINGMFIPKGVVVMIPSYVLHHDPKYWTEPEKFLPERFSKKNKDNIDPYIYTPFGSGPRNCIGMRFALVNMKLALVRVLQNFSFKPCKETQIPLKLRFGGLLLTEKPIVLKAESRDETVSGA

As for `CO[C@H]1C[C@@H]2CC[C@@H](C)[C@@](O)(O2)C(=O)C(=O)N2CCCC[C@H]2C(=O)O[C@H]([C@H](C)C[C@@H]2CC[C@@H](O)[C@H](OC)C2)CC(=O)[C@H](C)/C=C(\C)[C@@H](O)[C@@H](OC)C(=O)[C@H](C)C[C@H](C)/C=C/C=C/C=C/1C` [sirolimus], the “Mean sirolimus oral clearance” value was 17 ± 4 L/h in data set [1] (age group 1 year (≥1, <2), n=5); 11 ± 3 L/h in data set [1] (age group 1–8 months (<1), n=9); 21 ± 3 L/h in data set [1] (age group 2 years (≥2, <3), n=3); 18 ± 6 L/h in data set [1] (age group 3–18 years (≥3), n=27). Also, in data set [1] (clinical clearance estimates, patients 1 months to 3 years, n = 20, Emax model), the “Observed CLmatured” value is on record as 19.4 ± 2.2 L/h/70 kg. Moreover, the “% of Contribution of CYP3A to sirolimus metabolism” value with CYP3A is 95.8% and 95.8±4.8%. Further, on CYP2C8, the “% of Contribution of CYP2C8 to sirolimus metabolism” value is “less than 10% and 8.5±4.3%”. Moreover, the “fold lower CLint of CYP3A7 than reported CYP3A4 activity” value at recombinant CYP3A7 (CYP3A4 value from ref 17) is recorded as 30 fold. Moreover, the “fold lower CLint of CYP3A7 than reported CYP3A5 activity” value on recombinant CYP3A7 (CYP3A5 value from ref 17) stood at 13 fold. Further, the “CLint for recombinant CYP3A7” value at recombinant CYP3A7 (substrate depletion, 37°C, pH 7.4) was found to be 0.30 µl/min/pmol CYP protein. Also, the “substrate of P-glycoprotein (MDR1/ABCB1)” value in data set [2] is “substrate”.
